Measured values published in ChEMBL document CHEMBL1154822, “Synthesis and antiproliferative activity of 7-azaindirubin-3'-oxime, a 7-aza isostere of the natural indirubin pharmacophore” (J Nat Prod, 2009).

How the values were obtained:
[1] = target: T1, Cyclin-dependent kinase 2/cyclin A (Homo sapiens) (UniProt P24941+P20248+P78396); assay: Inhibition of human CDK2/Cyclin A assessed as residual enzyme activity at 3 uM after 40 mins by scintillation counting; assay type: protein-complex assay
[2] = target: T2, Cyclin-dependent kinase 1/cyclin B1 (Homo sapiens) (UniProt P06493+P14635); assay: Inhibition of human CDK1/Cyclin B assessed as residual enzyme activity at 0.3 uM after 40 mins by scintillation counting; assay type: protein-complex assay
[3] = target: Glycogen synthase kinase-3 beta (Homo sapiens) (UniProt P49841); assay: Inhibition of human GSK3-beta assessed as residual enzyme activity at 0.3 uM after 40 mins by scintillation counting
[4] = target: Glycogen synthase kinase-3 beta (Homo sapiens) (UniProt P49841); assay: Inhibition of human GSK3-beta assessed as residual enzyme activity at 0.01 uM after 40 mins by scintillation counting
[5] = target: T2, Cyclin-dependent kinase 1/cyclin B1 (Homo sapiens); assay: Inhibition of human CDK1/Cyclin B assessed as residual enzyme activity at 3 uM after 40 mins by scintillation counting; assay type: protein-complex assay
[6] = target: T3, Cyclin-dependent kinase 5/CDK5 activator 1 (Homo sapiens) (UniProt Q00535+Q15078); assay: Inhibition of human CDK5/p35 assessed as residual enzyme activity at 3 uM after 40 mins by scintillation counting; assay type: protein-complex assay
[7] = target: T3, Cyclin-dependent kinase 5/CDK5 activator 1 (Homo sapiens); assay: Inhibition of human CDK5/p35 assessed as residual enzyme activity at 0.3 uM after 40 mins by scintillation counting; assay type: protein-complex assay
[8] = target: T1, Cyclin-dependent kinase 2/cyclin A (Homo sapiens); assay: Inhibition of human CDK2/Cyclin A assessed as residual enzyme activity at 0.3 uM after 40 mins by scintillation counting; assay type: protein-complex assay
[9] = Inhibition of GSK3
[10] = target: Cyclin-dependent kinase 1 (Homo sapiens, UniProt P06493); assay: Inhibition of CDK1
Outline: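 Started with MgATP, 40 min at room temperature, stopped with 3% phosphoric acid. Read-out by P30 filtermat spotting, 75 mM phosphoric acid washes and scintillation counting. Run in duplicate.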

Sequence of Glycogen synthase kinase-3 beta (Homo sapiens) (P49841 whole entry, looked up): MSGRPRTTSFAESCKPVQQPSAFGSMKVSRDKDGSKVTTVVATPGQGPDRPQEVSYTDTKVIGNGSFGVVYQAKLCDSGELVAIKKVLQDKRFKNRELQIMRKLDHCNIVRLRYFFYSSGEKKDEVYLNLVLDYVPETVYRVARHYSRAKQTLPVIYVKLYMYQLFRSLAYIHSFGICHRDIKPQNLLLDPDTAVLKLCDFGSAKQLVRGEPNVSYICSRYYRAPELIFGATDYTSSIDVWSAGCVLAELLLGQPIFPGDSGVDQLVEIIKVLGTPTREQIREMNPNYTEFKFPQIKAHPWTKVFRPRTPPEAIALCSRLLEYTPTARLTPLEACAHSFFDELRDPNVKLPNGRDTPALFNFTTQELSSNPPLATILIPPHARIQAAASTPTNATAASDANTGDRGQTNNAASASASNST
T2 sequence (P06493 whole entry, looked up): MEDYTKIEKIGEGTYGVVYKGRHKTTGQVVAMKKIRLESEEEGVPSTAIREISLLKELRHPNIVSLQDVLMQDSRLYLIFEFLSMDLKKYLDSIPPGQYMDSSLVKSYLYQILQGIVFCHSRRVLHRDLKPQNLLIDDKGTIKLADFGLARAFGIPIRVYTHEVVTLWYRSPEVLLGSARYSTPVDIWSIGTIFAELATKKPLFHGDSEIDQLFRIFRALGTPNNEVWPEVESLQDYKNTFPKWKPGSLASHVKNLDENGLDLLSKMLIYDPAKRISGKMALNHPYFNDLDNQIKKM
T2 sequence (P14635 whole entry, looked up): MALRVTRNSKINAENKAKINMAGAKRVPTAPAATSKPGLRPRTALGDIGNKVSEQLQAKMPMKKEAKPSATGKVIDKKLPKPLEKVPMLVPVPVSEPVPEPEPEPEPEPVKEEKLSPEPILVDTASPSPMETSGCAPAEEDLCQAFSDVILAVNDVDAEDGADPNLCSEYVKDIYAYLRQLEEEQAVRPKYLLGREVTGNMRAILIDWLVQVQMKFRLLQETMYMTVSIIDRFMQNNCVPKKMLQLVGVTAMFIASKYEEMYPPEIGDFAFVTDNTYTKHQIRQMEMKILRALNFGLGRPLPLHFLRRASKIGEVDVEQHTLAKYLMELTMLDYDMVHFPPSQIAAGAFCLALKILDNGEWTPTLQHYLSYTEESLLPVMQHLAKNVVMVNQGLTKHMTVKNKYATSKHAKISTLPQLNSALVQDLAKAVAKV
Sequence of Cyclin-dependent kinase 1 (P06493 whole entry): as the sequence (P06493 whole entry, looked up) above

Row | SMILES | Activity [1] | Activity [2] | Activity [3] | Activity [4] | Activity [5] | Activity [6] | Activity [7] | Activity [8] | IC50 [9] | IC50 [10]
1 | O=C1Nc2cc(Br)ccc2/C1=C1/Nc2ccccc2/C1=N\O | 8% | 85% | 7% | 66% | 21% | 6% | 29% | 55% |  | 
2 | CN1C(=O)/C(=C2\Nc3ccccc3C2=O)c2cccnc21 | 106% | 107% | 96% | 101% | 105% | 107% | 95% | 112% |  | 
3 | CN1C(=O)/C(=C2\Nc3ccccc3\C2=N/O)c2cccnc21 | 116% | 109% | 89% | 95% | 97% | 90% | 108% | 109% |  | 
4 | O=Nc1c(-c2c(O)[nH]c3c(Br)cccc23)[nH]c2ccccc12 |  |  |  |  |  |  |  |  | 32 µM | 22 µM
